Active and inactive are the calls of the source. The rule behind the calls is not given here.
Legend:
Influenza A virus [1] = assay: Antimicrobial activity against Influenza A virus (A/Puerto Rico/8/34(H1N1)) infected in BALB/c mouse assessed as increase in mouse survival at 11 mg/kg, po for 7 days post infection; type: functional, organism-based; parameters: dose 11 mg/kg; conditions: A/Puerto Rico/8/1934(H1N1)
Influenza A virus [2] = assay: Antimicrobial activity against Influenza A virus (A/Puerto Rico/8/34(H1N1)) infected in BALB/c mouse assessed as increase in mouse survival at 11 mg/kg, po for 4 days post infection; type: functional, organism-based; parameters: dose 11 mg/kg; conditions: A/Puerto Rico/8/1934(H1N1)
Influenza A virus [3] = assay: Antimicrobial activity against oseltamivir-sensitive influenza A virus (A/Yokohama/67/2006 (H1N1)) clone 1 infected in BALB/c mouse assessed as reduction in viral titer in lung at 1.0 mg/kg, po administered qd post 13 hrs infection measured after 37 hrs post infection; type: functional, organism-based; parameters: dose 1 mg/kg
Influenza A virus [4] = assay: Antimicrobial activity against Influenza A virus (A/Puerto Rico/8/34(H1N1)) infected in BALB/c mouse assessed as increase in mouse survival at 11 mg/kg, po for 1 day post infection; type: functional, organism-based; parameters: dose 11 mg/kg; conditions: A/Puerto Rico/8/1934(H1N1)
Influenza A virus [5] = assay: Antimicrobial activity against Influenza A virus (A/Puerto Rico/8/34(H1N1)) infected in BALB/c mouse assessed as increase in mouse survival at 1.1 mg/kg, po for 1 day post infection; type: functional, organism-based; parameters: dose 1.1 mg/kg; conditions: A/Puerto Rico/8/1934(H1N1)
Influenza A virus [6] = assay: Antimicrobial activity against Influenza A virus (A/Puerto Rico/8/34(H1N1)) infected in BALB/c mouse assessed as increase in mouse survival at 1.1 mg/kg, po bid administered 11 hrs post infection for 5 days […] infection; type: functional, organism-based; parameters: dose 1.1 mg/kg; conditions: A/Puerto Rico/8/1934(H1N1)
Method in brief: (§1)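 Female BALB/c mice (5–6 weeks) infected intranasally with A/PR/8/34 at 100 PFU, n = 10 per group. Each mouse got one intranasal dose at 11 hpi plus oral doses twice daily from 11 hpi to 120 hpi. Drug went by one route and saline by the other, all in saline vehicle. Survival was followed daily to day 20 and analysed by Kaplan-Meier with a log-rank test against the saline group.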

Influenza A virus [7] = assay: Antimicrobial activity against oseltamivir-sensitive influenza A virus (A/Yokohama/67/2006 (H1N1)) clone 1 infected in BALB/c mouse assessed as reduction in viral titer in lung at 10 mg/kg, po administered QD post 13 hrs infection measured after 85 hrs post infection; type: functional, organism-based; parameters: dose 10 mg/kg
Influenza A virus [8] = assay: Antimicrobial activity against oseltamivir-sensitive influenza A virus (A/Yokohama/67/2006 (H1N1)) clone 1 infected in BALB/c mouse assessed as reduction in viral titer in lung at 1.0 mg/kg, po administered QD post 13 hrs infection measured after 61 hrs post infection; type: functional, organism-based; parameters: dose 1 mg/kg
Influenza B virus [9] = assay: Antimicrobial activity against Influenza B virus (B/Malaysia/2506/2004) infected po dosed Mustela putorius furo assessed as nasal viral titer treated bid after 4 hrs post infection measured after 3 days; type: functional, organism-based
Method in brief: (§2)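 Ferrets (600–800 g), seronegative by hemagglutination inhibition, anaesthetized with ketamine/xylazine and infected with B/Malaysia/2506/2004, 1,000 PFU/100 μl. From 4 hpi they received either a single intranasal dose (saline, 0.05 or 0.5 μmol/kg) or 25 mg/kg oral twice daily. Nasal wash titers measured by MDCK plaque assay on days 1, 2 and 3, log10 PFU/ml (n = 5). Undetectable samples entered at the lower limit of detection.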

Influenza A virus [10] = assay: Antimicrobial activity against Influenza A virus (A/Puerto Rico/8/34(H1N1)) infected in BALB/c mouse assessed as increase in mouse survival at 11 mg/kg, po for 12 hrs post infection; type: functional, organism-based; parameters: dose 11 mg/kg; conditions: A/Puerto Rico/8/1934(H1N1)
Influenza A virus [11] = assay: Antimicrobial activity against oseltamivir-sensitive influenza A virus (A/Yokohama/67/2006 (H1N1)) clone 1 infected in BALB/c mouse assessed as reduction in viral titer in lung at 10 mg/kg, po administered QD post 13 hrs infection measured after 37 hrs post infection; type: functional, organism-based; parameters: dose 10 mg/kg
Influenza B virus [12] = assay: Antimicrobial activity against Influenza B virus (B/Malaysia/2506/2004) infected po dosed Mustela putorius furo assessed as nasal viral titer treated bid after 4 hrs post infection measured after 2 days; type: functional, organism-based; method in brief: as §2
Influenza A virus [13] = assay: Antimicrobial activity against oseltamivir-sensitive influenza A virus (A/Yokohama/67/2006 (H1N1)) clone 1 infected in BALB/c mouse assessed as reduction in viral titer in lung at 10 mg/kg, po administered QD post 13 hrs infection measured after 61 hrs post infection; type: functional, organism-based; parameters: dose 10 mg/kg
Influenza A virus [14] = assay: Antimicrobial activity against Influenza A virus (A/Puerto Rico/8/34(H1N1)) infected in BALB/c mouse assessed as increase in mouse survival at 1.1 mg/kg, po for 7 days post infection; type: functional, organism-based; parameters: dose 1.1 mg/kg; conditions: A/Puerto Rico/8/1934(H1N1)
Influenza A virus [15] = assay: Antimicrobial activity against Influenza A virus (A/Puerto Rico/8/34(H1N1)) infected in BALB/c mouse assessed as increase in mouse survival at 1.1 mg/kg, po for 12 hrs post infection; type: functional, organism-based; parameters: dose 1.1 mg/kg; conditions: A/Puerto Rico/8/1934(H1N1)
Influenza A virus [16] = assay: Antimicrobial activity against oseltamivir-sensitive influenza A virus (A/Yokohama/67/2006 (H1N1)) clone 1 infected in BALB/c mouse assessed as reduction in viral titer in lung at 1.0 mg/kg, po administered QD post 13 hrs infection measured after 85 hrs post infection; type: functional, organism-based; parameters: dose 1 mg/kg
Influenza A virus [17] = assay: Antimicrobial activity against Influenza A virus (A/Puerto Rico/8/34(H1N1)) infected in BALB/c mouse assessed as reduction in viral titer in lung at 10 mg/kg, po bid repeated regimen after 11 hrs post infection; type: functional, organism-based; parameters: dose 10 mg/kg; conditions: A/Puerto Rico/8/1934(H1N1), TDE = time-dependent effect
Method in brief: (§3)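 BALB/c mice infected intranasally with A/PR/8/34 at 30 PFU. Oral drug was given twice daily from 11 hpi with intranasal saline at 11 hpi, or a single intranasal dose at 11 hpi with oral saline on the same schedule. Lungs (n = 3) were harvested at 35, 59 and 83 hpi. Titers were measured by MDCK plaque assay, log10 PFU/lungs.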

Influenza A virus [18] = assay: Antimicrobial activity against Influenza A virus (A/Puerto Rico/8/34(H1N1)) infected in BALB/c mouse assessed as increase in mouse survival at 110 mg/kg, po for 1 days before infection; type: functional, organism-based; parameters: dose 110 mg/kg; conditions: A/Puerto Rico/8/1934(H1N1)
Method in brief: (§4)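 Mice received one oral dose (200 μl in saline) at 1 day or 12 h before intranasal infection with A/PR/8/34 at 100 PFU. Saline controls were dosed intranasally 7 days before infection. n = 8 per group. Survival was monitored to 20 dpi and compared with saline by log-rank test.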

Influenza A virus [19] = assay: Antimicrobial activity against Influenza A virus (A/Puerto Rico/8/34(H1N1)) infected in BALB/c mouse assessed as increase in mouse survival at 1.1 mg/kg, po bid administered 11 hrs post infection for 5 days […] infection measured on day 20; type: functional, A/Puerto Rico/8/1934(H1N1); method in brief: as §1
Influenza A virus [20] = assay: Antimicrobial activity against Influenza A virus (A/Puerto Rico/8/34(H1N1)) infected in BALB/c mouse assessed as reduction in viral titer in lung at 1 mg/kg, po bid repeated regimen after 11 hrs post infection; type: functional, organism-based; parameters: dose 1 mg/kg; conditions: A/Puerto Rico/8/1934(H1N1), TDE = time-dependent effect; method in brief: as §3
Influenza B virus [21] = assay: Antimicrobial activity against Influenza B virus (B/Malaysia/2506/2004) infected po dosed Mustela putorius furo assessed as nasal viral titer treated bid after 4 hrs post infection measured after 1 day; type: functional, organism-based; method in brief: as §2
Influenza A virus [22] = assay: Antimicrobial activity against Influenza A virus (A/Puerto Rico/8/34(H1N1)) infected in BALB/c mouse assessed as increase in mouse survival at 1.1 mg/kg, po for 4 days post infection; type: functional, organism-based; parameters: dose 1.1 mg/kg; conditions: A/Puerto Rico/8/1934(H1N1)
Rattus norvegicus = species: Rattus norvegicus; assay: Half life in rat assessed as oseltamivir carboxylate; type: ADME, organism-based; conditions: in vivo
Influenza A virus [23] = assay: Antimicrobial activity against Influenza A virus (A/Puerto Rico/8/34(H1N1)) infected in BALB/c mouse assessed as increase in mouse survival at 110 mg/kg, po for 12 hrs before infection; type: functional, organism-based; parameters: dose 110 mg/kg; conditions: A/Puerto Rico/8/1934(H1N1); method in brief: as §4
[24] = Half life in mouse; type: ADME, organism-based; conditions: in vivo

Q: With CCOC(=O)C1=C[C@@H](OC(CC)CC)[C@H](NC(C)=O)[C@@H](N)C1.O=P(O)(O)O [OSELTAMIVIR PHOSPHATE] as the compound, how does the Activity (Influenza A virus [1]) read?
A: inactive

Q: What about the Activity (Influenza A virus [2]) of the same compound?
A: inactive

Q: What about the Activity (Influenza A virus [3]) of the same compound?
A: Active

Q: What about the Activity (Influenza A virus [4]) of the same compound?
A: inactive

Q: What about the Activity (Influenza A virus [5]) of the same compound?
A: inactive

Q: What about the Activity (Influenza A virus [6]) of the same compound?
A: Active

Q: What about the Activity (Influenza A virus [7]) of the same compound?
A: Active

Q: And the Activity (Influenza A virus [8])?
A: Active

Q: What about the Activity (Influenza B virus [9]) of the same compound?
A: Dose-dependent effect

Q: What about the Activity (Influenza A virus [10]) of the same compound?
A: inactive

Q: What about the Activity (Influenza A virus [11]) of the same compound?
A: Active

Q: What about the Activity (Influenza B virus [12]) of the same compound?
A: Dose-dependent effect

Q: What about the Activity (Influenza A virus [13]) of the same compound?
A: Active

Q: What about the Activity (Influenza A virus [14]) of the same compound?
A: inactive

Q: And the Activity (Influenza A virus [15])?
A: inactive

Q: And the Activity (Influenza A virus [16])?
A: Active

Q: What about the Activity (Influenza A virus [17]) of the same compound?
A: tde

Q: And the Activity (Influenza A virus [18])?
A: Active

Q: What about the Activity (Influenza A virus [19]) of the same compound?
A: 50%

Q: And the Activity (Influenza A virus [20])?
A: tde

Q: And the Activity (Influenza B virus [21])?
A: Dose-dependent effect

Q: What about the Activity (Influenza A virus [22]) of the same compound?
A: inactive

Q: And the t1/2 (Rattus norvegicus)?
A: 7 h

Q: What about the Activity (Influenza A virus [23]) of the same compound?
A: Active

Q: With CO[C@@H]([C@@H]1OC(C(=O)O)=C[C@H](NC(=N)N)[C@H]1NC(C)=O)[C@H](O)CO [LANINAMIVIR] as the compound, how does the half-life [24] read?
A: 41.4 h

Source: ChEMBL document CHEMBL1255395, “Laninamivir prodrug CS-8958, a long-acting neuraminidase inhibitor, shows superior anti-influenza virus activity after a single administration” (Antimicrob Agents Chemother, 2010)
